Laboratory results published in ChEMBL document CHEMBL5674890, “Selective inhibition of CBP/p300 HAT by A-485 results in suppression of lipogenesis and hepatic gluconeogenesis” (Cell Death Dis, 2020).
The source made the active and inactive calls. The rule behind the calls is not given here.

Tests used:
Mus musculus [1] = assay: Anti-obesity activity in C57BL/6 mouse supplemented with high fat diet assessed as decrease in total fat mass at 20 mg/kg/day, ip administered for 1 week; format: functional, organism-based; conditions: time 1.0 weeks
Summary of the method: (§1)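 Male C57BL/6 mice fed high-fat diet for 14 weeks from 5 weeks of age, then ip 20 mg·kg−1·day−1 for 7 days. Body weight, EchoMRI lean/fat mass, and random or 16 h-fasted blood glucose recorded, as the line states.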

Mus musculus [2] = assay: Anti-obesity activity in C57BL/6 mouse supplemented with high fat diet assessed as effect on total lean mass at 20 mg/kg/day, ip administered for 1 week; format: functional, organism-based; conditions: time 1.0 weeks; summary of the method: as §1
Mus musculus [3] = assay: Inhibition of lipogenesis in C57BL/6 mouse supplemented with high-fat diet assessed as decrease in SREBP-1c mRNA expression at 20 mg/kg/day, ip administered for 1 week measured by RT-qPCR assay; format: functional, organism-based; conditions: time 1.0 weeks
Summary of the method: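 Male C57BL/6 mice were fed high-fat diet for 14 weeks from 5 weeks of age, then injected ip with 20 mg·kg−1·day−1 for 7 days or given vehicle. Epididymal and inguinal WAT were weighed, examined by H&E, and analysed. Transcripts were measured by Trizol/SYBR Green RT-qPCR; proteins by western blot. n = 5–9; mean ± SEM.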

Adipocyte = assay: Inhibition of lipogenesis in mouse adipocytes isolated stromal vascular cells assessed as decrease in SREBP-1c mRNA expression measured after 24 hrs by RT-qPCR assay; format: functional, cell-based
Summary of the method: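 Stromal vascular cells from inguinal WAT of C57BL/6 mice, grown in DMEM/F12 + 10% FBS at 37 °C, 10% CO2. At confluence, induced 48 h with 5 μg/ml insulin, 1 μM dexamethasone, 0.5 mM isobutylmethylxanthine, then 6 days in 5 μg/ml insulin; fully differentiated day 8. Mature adipocytes exposed to inhibitor 24 h. Total RNA by Trizol, SYBR Green RT-qPCR; protein by western blot.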

Mus musculus [4] = assay: Inhibition of hepatic lipogenesis in C57BL/6 mouse supplemented with normal chow diet assessed as decrease in lipid droplet at 20 mg/kg/day, ip administered for 1 week measured by Oil red O staining method; format: functional, organism-based; conditions: time 1.0 weeks
Summary of the method: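 Eight-week-old male C57BL/6 mice on normal chow were dosed daily by ip injection at 20 mg·kg−1·day−1 for 7 days, with a vehicle group. Liver sections were stained with Oil red O to view lipid droplets.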

Mus musculus [5] = assay: Inhibition of hepatic lipogenesis in C57BL/6 mouse supplemented with normal chow diet assessed as effect on ACADVL mRNA expression at 20 mg/kg/day, ip administered for 1 week measured by RT-qPCR assay; format: functional, organism-based; conditions: time 1.0 weeks
Summary of the method: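 Normal-chow male C57BL/6 mice, 8 weeks old, were injected ip at 20 mg·kg−1·day−1 daily for 7 days or given vehicle. Liver RNA was extracted with Trizol, and fatty-acid-oxidation gene transcripts were quantified by SYBR Green RT-qPCR. n = 5–9; mean ± SEM.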

Hepatocyte [6] = assay: Inhibition of lipogenesis in mouse primary hepatocytes assessed as decrease in ACC mRNA expression at 3 uM in presence of 100 nM insulin and 5 to 25 mM glucose measured after 18 hrs by RT-qPCR assay; format: functional, cell-based
Summary of the method: (§2)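 Primary hepatocytes isolated from C57BL/6 mice by two-step perfusion. Cells incubated 18 h with 3 μM inhibitor, with 0 or 100 nM insulin and 5 or 25 mM glucose. Transcripts quantified by SYBR Green RT-qPCR after Trizol RNA extraction; proteins by western blot of lysates. Mean ± SEM.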

Hepatocyte [7] = assay: Inhibition of lipogenesis in mouse primary hepatocytes assessed as decrease in HMGCS1 mRNA expression at 3 uM in presence of 100 nM insulin and 5 to 25 mM glucose measured after 18 hrs by RT-qPCR assay; format: functional, cell-based; summary of the method: as §2
Hepatocyte [8] = assay: Inhibition of lipogenesis in mouse primary hepatocytes assessed as increase in ACO mRNA expression at 3 uM in presence of 100 nM insulin and 5 to 25 mM glucose measured after 18 hrs by RT-qPCR assay; format: functional, cell-based; summary of the method: as §2
HepG2 = assay: Inhibition of glucogenesis in human HepG2 cells stimulated with 8-Br-cAMP at 3 uM assessed as effect on change in TORC2/CREB interaction measured by coimmunoprecipitation analysis; format: functional, cell-based
Summary of the method: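 HepG2 cells treated with 3 μM compound. CREB association with CBP and TORC2 assessed by coimmunoprecipitation (antibody 2 h, protein A/G beads overnight at 4 °C) and western blot.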

Hepatocyte [9] = assay: Inhibition of glucogenesis in mouse primary hepatocytes stimulated with 100 uM 8-Br-cAMP assessed as effect on HNF4alpha mRNA expression at 3 uM measured after 8 hrs by RT-qPCR assay; format: functional, cell-based
Summary of the method: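 Primary mouse hepatocytes treated with 3 μM compound and 100 μM 8-Br-cAMP for 8 h. Trizol RNA, SYBR Green RT-qPCR of the named transcript. Mean ± SEM, three independent experiments.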

Hepatocyte [10] = assay: Inhibition of glucogenesis in mouse primary hepatocytes stimulated with 100 uM 8-Br-cAMP assessed as decrease in C/EBPalpha protein expression at 3 uM measured after 12 hrs by western blot analysis; format: functional, cell-based
Summary of the method: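 Primary mouse hepatocytes incubated 12 h with 3 μM compound and 100 μM 8-Br-cAMP. Lysates western blotted for FOXO1, C/EBPα or PGC1α. Three independent experiments.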

Mus musculus [11] = species: Mus musculus; assay: Inhibition of glucogenesis in mouse assessed as decrease in occupancy of G6Pc promoter with FOXO1 in liver measured by ChIP-qPCR analysis; format: functional, organism-based
Summary of the method: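 Livers from mice dosed ip at 20 mg·kg−1·day−1 for 7 days. Tissue crosslinked in 1% formaldehyde, lysed, sonicated to 200–1000 bp chromatin, immunoprecipitated with anti-FOXO1 or IgG. G6Pc promoter quantified by qPCR.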

[12] = target: T1, CREB-binding protein/Histone acetyltransferase p300 (Homo sapiens) (UniProt Q09472+Q92793); assay: Inhibition of CBP/p300 in human HEK293T cells expressing HA-FOXO1 stimulated with 100 uM 8-Br-cAMP assessed as decrease in FOXO1 abundance in nucleus at 3 uM measured after 24 hrs by immunofluorescence analysis; format: cell-based; conditions: time 3.0 hrs, in the assay text read “3 hrs” for “24 hrs”
T1 sequence (Q09472 whole entry, looked up): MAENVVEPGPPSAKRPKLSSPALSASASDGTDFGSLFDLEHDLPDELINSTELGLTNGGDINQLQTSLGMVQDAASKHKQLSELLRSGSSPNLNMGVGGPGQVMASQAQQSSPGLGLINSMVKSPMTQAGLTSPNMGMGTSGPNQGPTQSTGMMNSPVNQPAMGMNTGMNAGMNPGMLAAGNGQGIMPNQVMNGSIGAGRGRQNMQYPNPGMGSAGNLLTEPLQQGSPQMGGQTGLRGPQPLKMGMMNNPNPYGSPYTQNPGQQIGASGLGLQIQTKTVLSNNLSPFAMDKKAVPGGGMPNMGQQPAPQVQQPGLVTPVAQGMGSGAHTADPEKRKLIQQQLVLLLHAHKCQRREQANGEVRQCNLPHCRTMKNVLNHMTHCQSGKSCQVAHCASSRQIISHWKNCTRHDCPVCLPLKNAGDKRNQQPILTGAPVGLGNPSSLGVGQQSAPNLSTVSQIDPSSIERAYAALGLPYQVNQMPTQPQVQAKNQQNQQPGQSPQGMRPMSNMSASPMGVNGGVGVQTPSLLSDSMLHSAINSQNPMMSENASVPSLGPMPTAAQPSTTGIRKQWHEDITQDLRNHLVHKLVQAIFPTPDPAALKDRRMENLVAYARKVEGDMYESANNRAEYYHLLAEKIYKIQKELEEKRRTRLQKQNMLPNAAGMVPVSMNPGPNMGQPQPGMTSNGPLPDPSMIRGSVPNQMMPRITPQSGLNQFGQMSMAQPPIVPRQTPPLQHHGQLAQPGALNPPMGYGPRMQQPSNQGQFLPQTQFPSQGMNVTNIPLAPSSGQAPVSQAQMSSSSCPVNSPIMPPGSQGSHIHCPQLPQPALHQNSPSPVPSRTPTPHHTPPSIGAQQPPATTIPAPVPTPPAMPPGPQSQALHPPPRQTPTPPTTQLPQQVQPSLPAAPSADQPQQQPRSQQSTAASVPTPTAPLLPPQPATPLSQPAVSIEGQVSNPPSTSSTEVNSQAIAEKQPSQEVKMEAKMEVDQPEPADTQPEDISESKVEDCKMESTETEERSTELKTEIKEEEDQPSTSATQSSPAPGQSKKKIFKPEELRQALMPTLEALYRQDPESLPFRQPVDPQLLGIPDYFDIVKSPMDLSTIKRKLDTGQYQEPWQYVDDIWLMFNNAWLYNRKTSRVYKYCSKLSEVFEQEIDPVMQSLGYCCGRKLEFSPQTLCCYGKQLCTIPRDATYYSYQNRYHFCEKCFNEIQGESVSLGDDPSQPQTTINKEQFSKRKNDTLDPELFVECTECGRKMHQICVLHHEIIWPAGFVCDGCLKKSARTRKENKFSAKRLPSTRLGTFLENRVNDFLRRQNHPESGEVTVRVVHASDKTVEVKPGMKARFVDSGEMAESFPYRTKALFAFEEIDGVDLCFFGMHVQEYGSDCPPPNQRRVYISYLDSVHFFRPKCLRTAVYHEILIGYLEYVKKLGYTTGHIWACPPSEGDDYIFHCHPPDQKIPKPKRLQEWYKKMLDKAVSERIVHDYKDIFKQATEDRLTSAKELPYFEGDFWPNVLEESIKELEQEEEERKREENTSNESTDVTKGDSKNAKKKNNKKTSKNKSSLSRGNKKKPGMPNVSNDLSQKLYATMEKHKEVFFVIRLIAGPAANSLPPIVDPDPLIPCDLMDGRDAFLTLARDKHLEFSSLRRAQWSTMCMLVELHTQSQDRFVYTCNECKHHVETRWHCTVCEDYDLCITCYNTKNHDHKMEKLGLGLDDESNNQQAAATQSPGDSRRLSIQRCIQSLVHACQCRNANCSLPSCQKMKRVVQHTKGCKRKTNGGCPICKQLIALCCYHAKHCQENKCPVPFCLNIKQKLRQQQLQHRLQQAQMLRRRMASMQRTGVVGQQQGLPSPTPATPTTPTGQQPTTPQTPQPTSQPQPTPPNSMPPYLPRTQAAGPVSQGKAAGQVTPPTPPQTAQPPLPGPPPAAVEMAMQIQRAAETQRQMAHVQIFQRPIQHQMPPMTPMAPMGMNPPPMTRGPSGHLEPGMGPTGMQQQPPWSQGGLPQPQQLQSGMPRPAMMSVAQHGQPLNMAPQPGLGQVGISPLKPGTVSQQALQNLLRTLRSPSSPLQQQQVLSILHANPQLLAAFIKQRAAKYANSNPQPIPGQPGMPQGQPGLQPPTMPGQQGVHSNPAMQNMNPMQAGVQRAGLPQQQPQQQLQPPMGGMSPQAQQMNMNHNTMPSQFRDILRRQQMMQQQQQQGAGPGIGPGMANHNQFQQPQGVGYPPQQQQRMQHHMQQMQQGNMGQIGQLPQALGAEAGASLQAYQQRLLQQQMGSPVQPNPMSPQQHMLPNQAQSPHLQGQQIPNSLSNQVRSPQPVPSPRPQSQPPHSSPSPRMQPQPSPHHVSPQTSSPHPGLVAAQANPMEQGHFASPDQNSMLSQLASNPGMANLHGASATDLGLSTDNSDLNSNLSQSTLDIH
T1 sequence (Q92793 whole entry, looked up): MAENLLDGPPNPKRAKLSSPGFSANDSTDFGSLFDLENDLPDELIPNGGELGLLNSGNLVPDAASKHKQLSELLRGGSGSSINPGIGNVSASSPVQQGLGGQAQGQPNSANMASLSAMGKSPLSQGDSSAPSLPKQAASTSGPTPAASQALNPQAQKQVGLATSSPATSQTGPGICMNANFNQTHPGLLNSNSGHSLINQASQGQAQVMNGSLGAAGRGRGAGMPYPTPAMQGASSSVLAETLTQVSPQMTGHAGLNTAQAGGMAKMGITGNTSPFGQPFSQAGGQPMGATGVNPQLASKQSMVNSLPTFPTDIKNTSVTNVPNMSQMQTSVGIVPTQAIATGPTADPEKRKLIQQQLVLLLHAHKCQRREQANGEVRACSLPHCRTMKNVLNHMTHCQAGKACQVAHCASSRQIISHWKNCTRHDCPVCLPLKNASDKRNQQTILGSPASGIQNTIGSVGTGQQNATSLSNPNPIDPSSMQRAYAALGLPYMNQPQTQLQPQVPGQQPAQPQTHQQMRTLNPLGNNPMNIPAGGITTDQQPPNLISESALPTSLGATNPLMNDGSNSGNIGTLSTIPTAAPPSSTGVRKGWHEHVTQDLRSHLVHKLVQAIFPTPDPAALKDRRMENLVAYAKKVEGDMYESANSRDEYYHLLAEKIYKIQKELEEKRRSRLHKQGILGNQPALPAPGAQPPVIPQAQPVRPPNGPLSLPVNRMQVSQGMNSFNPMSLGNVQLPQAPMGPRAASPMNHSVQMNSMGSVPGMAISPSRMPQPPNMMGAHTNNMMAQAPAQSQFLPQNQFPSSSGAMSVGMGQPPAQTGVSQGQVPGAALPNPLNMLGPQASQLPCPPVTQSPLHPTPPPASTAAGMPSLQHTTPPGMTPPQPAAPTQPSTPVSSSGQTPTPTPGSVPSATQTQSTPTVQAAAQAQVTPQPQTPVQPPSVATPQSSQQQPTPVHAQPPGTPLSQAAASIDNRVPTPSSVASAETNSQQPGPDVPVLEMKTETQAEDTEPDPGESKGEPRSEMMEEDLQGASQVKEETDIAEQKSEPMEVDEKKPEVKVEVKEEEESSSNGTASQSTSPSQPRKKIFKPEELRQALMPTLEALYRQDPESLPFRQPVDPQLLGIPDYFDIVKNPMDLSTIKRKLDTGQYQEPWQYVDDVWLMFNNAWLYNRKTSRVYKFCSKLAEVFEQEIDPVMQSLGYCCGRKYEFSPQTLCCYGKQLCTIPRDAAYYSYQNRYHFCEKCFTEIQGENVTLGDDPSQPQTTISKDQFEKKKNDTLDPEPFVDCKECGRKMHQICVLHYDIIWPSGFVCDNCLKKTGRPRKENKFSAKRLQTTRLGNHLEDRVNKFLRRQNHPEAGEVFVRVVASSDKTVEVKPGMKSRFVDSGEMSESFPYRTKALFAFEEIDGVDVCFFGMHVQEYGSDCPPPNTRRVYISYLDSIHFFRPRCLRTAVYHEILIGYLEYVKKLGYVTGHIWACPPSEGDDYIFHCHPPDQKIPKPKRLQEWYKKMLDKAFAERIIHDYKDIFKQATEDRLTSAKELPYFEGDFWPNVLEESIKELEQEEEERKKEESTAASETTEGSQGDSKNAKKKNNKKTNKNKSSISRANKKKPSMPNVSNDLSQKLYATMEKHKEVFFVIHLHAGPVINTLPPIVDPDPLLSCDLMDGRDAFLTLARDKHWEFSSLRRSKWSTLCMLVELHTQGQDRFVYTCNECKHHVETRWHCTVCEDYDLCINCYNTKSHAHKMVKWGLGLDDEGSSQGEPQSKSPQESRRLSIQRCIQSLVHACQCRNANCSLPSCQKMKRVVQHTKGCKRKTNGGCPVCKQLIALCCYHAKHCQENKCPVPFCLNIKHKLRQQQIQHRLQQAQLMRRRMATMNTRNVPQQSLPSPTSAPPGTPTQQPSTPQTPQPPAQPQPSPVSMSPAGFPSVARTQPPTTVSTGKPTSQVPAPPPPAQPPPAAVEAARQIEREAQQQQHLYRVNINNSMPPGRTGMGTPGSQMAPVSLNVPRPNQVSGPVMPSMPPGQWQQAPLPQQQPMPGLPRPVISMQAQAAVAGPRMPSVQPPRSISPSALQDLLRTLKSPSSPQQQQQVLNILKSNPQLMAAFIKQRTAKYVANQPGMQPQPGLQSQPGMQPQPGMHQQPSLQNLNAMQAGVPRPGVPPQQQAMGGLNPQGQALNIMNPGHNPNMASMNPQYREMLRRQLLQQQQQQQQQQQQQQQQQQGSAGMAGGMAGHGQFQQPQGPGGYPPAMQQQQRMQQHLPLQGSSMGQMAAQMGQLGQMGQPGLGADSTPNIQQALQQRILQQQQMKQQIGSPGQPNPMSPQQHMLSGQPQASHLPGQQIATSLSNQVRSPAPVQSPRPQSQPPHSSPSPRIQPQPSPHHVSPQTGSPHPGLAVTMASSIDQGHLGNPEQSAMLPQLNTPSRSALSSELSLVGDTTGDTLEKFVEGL
Summary of the method: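 HEK293T cells transfected with HA-FOXO1 plasmid for 24 h, then treated 3 h with 3 μM compound and 100 μM 8-Br-cAMP. Staining steps: fixed in 10% formalin, permeabilized 0.1% Triton X100, blocked 5% BSA, anti-HA (1:200) overnight at 4 °C, FITC secondary, DAPI. Localization imaged by fluorescence microscopy.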

[13] = target: T1, CREB-binding protein/Histone acetyltransferase p300 (Homo sapiens); assay: Inhibition of CBP/p300 in mouse primary hepatocytes stimulated with 100 uM 8-Br-cAMP assessed as decrease in half-life of endogenous FOXO1 at 3 uM in presence of 10 ug/ml cycloheximide; format: cell-based; conditions: Primary hepatocyte
Summary of the method: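 Primary mouse hepatocytes in 100 μM 8-Br-cAMP treated with 3 μM compound and 10 μg/ml cycloheximide for the indicated times. Endogenous FOXO1 immunoblotted; band intensity quantified. Three independent experiments.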

Hepatocyte [14] = assay: Inhibition of glucogenesis in mouse primary hepatocytes stimulated with 100 uM 8-Br-cAMP assessed as decrease in PEPCK mRNA expression at 3 uM measured after 8 hrs by RT-qPCR assay

- inhibition [12]: Active
- inhibition [13]: Active
Compound: CNC(=O)Nc1ccc2c(c1)CCS21OC(=O)N(CC(=O)N(Cc2ccc(F)cc2)[C@@H](C)C(F)(F)F)C1=O (stereo partly specified)
- Activity (Mus musculus [1]): Active
- Activity (Mus musculus [2]): inactive
- inhibition (Mus musculus [3]): Active
- inhibition (Adipocyte): Active
- inhibition (Mus musculus [4]): Active
- inhibition (Mus musculus [5]): inactive
- inhibition (Hepatocyte [6]): Active
- inhibition (Hepatocyte [7]): Active
- inhibition (Hepatocyte [8]): Active
- inhibition (HepG2): inactive
- inhibition (Hepatocyte [9]): inactive
- inhibition (Hepatocyte [10]): Active
- inhibition (Mus musculus [11]): Active
- inhibition (Hepatocyte [14]): Active
